From ChEMBL document CHEMBL5058577, “EUbOPEN Chemogenomics Library 2 (Multiplex)” (2022)

System: U2OS
Test: Multiplex assay against U2OS
Assay type: toxicity, cell-based
Settings: human
Procedure, shortened: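 Live cells carried four stains from seeding: Hoechst33342, BioTracker Green Microtubule Cytoskeleton Dye, MitoTracker Red and Annexin V Alexa Fluor 680. They were imaged on a CQ1 microscope at 37°C and 5% CO2 after compound addition. Using CellPathfinder machine-learning gating, cells were split into Hoechst high-intensity objects or normal cells, normal cells into healthy, pyknosed or fragmented nuclei, and pyknosed cells into mitotic or apoptotic; tubulin, mitochondrial-mass and membrane-permeability phenotypes are per cents of healthy-nucleus cells.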

[1] = 12 h, 1 µM, compound concentration 1 uM, replicate 1
[2] = 12 h, 1 µM, compound concentration 1 uM, replicate 2
[3] = 12 h, 10 µM, compound concentration 10 uM, replicate 1
[4] = 12 h, 10 µM, compound concentration 10 uM, replicate 2
[5] = 24 h, 1 µM, compound concentration 1 uM, replicate 1
[6] = 24 h, 1 µM, compound concentration 1 uM, replicate 2
[7] = 24 h, 10 µM, compound concentration 10 uM, replicate 1
[8] = 24 h, 10 µM, compound concentration 10 uM, replicate 2
[9] = 48 h, 1 µM, compound concentration 1 uM, replicate 1
[10] = 48 h, 1 µM, compound concentration 1 uM, replicate 2
[11] = 48 h, 10 µM, compound concentration 10 uM, replicate 1
[12] = 48 h, 10 µM, compound concentration 10 uM, replicate 2

## CN1CCN(c2nc3cc(C(F)(F)F)ccc3n3cccc23)CC1.O=C(O)/C=C\C(=O)O.O=C(O)/C=C\C(=O)O
[1]
  Population Apoptotic (%): 77%
  Population Fragmented Nuclei (%): 17%
  Population Healthy Nuclei (%): 75%
  Population Hoechst High Intensity Objects (%): 1%
  Population Membrane Permeable-Phenotype (%): 4%
  Population Mitochondria Different-Phenotype (%): 0%
  Population Mitotic Cells (%): 22%
  Population Normal (%): 98%
  Population Pyknosed Nuclei (%): 6%
  Population Tubulin-Different-Phenotype (%): 1%
  Total Cell Count: 266
[2]
  Population Apoptotic (%): 100%
  Population Fragmented Nuclei (%): 18%
  Population Healthy Nuclei (%): 73%
  Population Hoechst High Intensity Objects (%): 0%
  Population Membrane Permeable-Phenotype (%): 8%
  Population Mitochondria Different-Phenotype (%): 2%
  Population Mitotic Cells (%): 0%
  Population Normal (%): 99%
  Population Pyknosed Nuclei (%): 8%
  Population Tubulin-Different-Phenotype (%): 3%
  Total Cell Count: 111
[3]
  Population Apoptotic (%): 66%
  Population Fragmented Nuclei (%): 31%
  Population Healthy Nuclei (%): 53%
  Population Hoechst High Intensity Objects (%): 1%
  Population Membrane Permeable-Phenotype (%): 18%
  Population Mitochondria Different-Phenotype (%): 45%
  Population Mitotic Cells (%): 33%
  Population Normal (%): 98%
  Population Pyknosed Nuclei (%): 15%
  Population Tubulin-Different-Phenotype (%): 19%
  Total Cell Count: 218
[4]
  Population Apoptotic (%): 88%
  Population Fragmented Nuclei (%): 25%
  Population Healthy Nuclei (%): 68%
  Population Hoechst High Intensity Objects (%): 2%
  Population Membrane Permeable-Phenotype (%): 13%
  Population Mitochondria Different-Phenotype (%): 41%
  Population Mitotic Cells (%): 11%
  Population Normal (%): 97%
  Population Pyknosed Nuclei (%): 6%
  Population Tubulin-Different-Phenotype (%): 21%
  Total Cell Count: 135
[5]
  Population Apoptotic (%): 85%
  Population Fragmented Nuclei (%): 17%
  Population Healthy Nuclei (%): 73%
  Population Hoechst High Intensity Objects (%): 2%
  Population Membrane Permeable-Phenotype (%): 5%
  Population Mitochondria Different-Phenotype (%): 1%
  Population Mitotic Cells (%): 14%
  Population Normal (%): 97%
  Population Pyknosed Nuclei (%): 9%
  Population Tubulin-Different-Phenotype (%): 3%
  Total Cell Count: 300
[6]
  Population Apoptotic (%): 92%
  Population Fragmented Nuclei (%): 13%
  Population Healthy Nuclei (%): 77%
  Population Hoechst High Intensity Objects (%): 0%
  Population Membrane Permeable-Phenotype (%): 8%
  Population Mitochondria Different-Phenotype (%): 4%
  Population Mitotic Cells (%): 7%
  Population Normal (%): 99%
  Population Tubulin-Different-Phenotype (%): 4%
  Total Cell Count: 136
[7]
  Population Apoptotic (%): 76%
  Population Fragmented Nuclei (%): 31%
  Population Healthy Nuclei (%): 57%
  Population Hoechst High Intensity Objects (%): 3%
  Population Membrane Permeable-Phenotype (%): 16%
  Population Mitochondria Different-Phenotype (%): 41%
  Population Mitotic Cells (%): 24%
  Population Normal (%): 96%
  Population Pyknosed Nuclei (%): 10%
  Population Tubulin-Different-Phenotype (%): 14%
  Total Cell Count: 244
[8]
  Population Apoptotic (%): 78%
  Population Fragmented Nuclei (%): 19%
  Population Healthy Nuclei (%): 71%
  Population Membrane Permeable-Phenotype (%): 17%
  Population Mitochondria Different-Phenotype (%): 36%
  Population Mitotic Cells (%): 21%
  Population Pyknosed Nuclei (%): 9%
  Population Tubulin-Different-Phenotype (%): 16%
  Total Cell Count: 156
[9]
  Population Apoptotic (%): 87%
  Population Fragmented Nuclei (%): 14%
  Population Healthy Nuclei (%): 77%
  Population Hoechst High Intensity Objects (%): 2%
  Population Membrane Permeable-Phenotype (%): 4%
  Population Mitochondria Different-Phenotype (%): 0%
  Population Mitotic Cells (%): 12%
  Population Normal (%): 97%
  Population Pyknosed Nuclei (%): 7%
  Population Tubulin-Different-Phenotype (%): 2%
  Total Cell Count: 447
[10]
  Population Apoptotic (%): 85%
  Population Fragmented Nuclei (%): 17%
  Population Healthy Nuclei (%): 75%
  Population Hoechst High Intensity Objects (%): 1%
  Population Membrane Permeable-Phenotype (%): 6%
  Population Mitochondria Different-Phenotype (%): 5%
  Population Mitotic Cells (%): 14%
  Population Normal (%): 98%
  Population Tubulin-Different-Phenotype (%): 3%
  Total Cell Count: 187
[11]
  Population Apoptotic (%): 78%
  Population Fragmented Nuclei (%): 31%
  Population Healthy Nuclei (%): 52%
  Population Hoechst High Intensity Objects (%): 4%
  Population Membrane Permeable-Phenotype (%): 16%
  Population Mitochondria Different-Phenotype (%): 17%
  Population Mitotic Cells (%): 21%
  Population Normal (%): 95%
  Population Pyknosed Nuclei (%): 16%
  Population Tubulin-Different-Phenotype (%): 12%
  Total Cell Count: 299
[12]
  Population Apoptotic (%): 81%
  Population Fragmented Nuclei (%): 21%
  Population Healthy Nuclei (%): 67%
  Population Hoechst High Intensity Objects (%): 3%
  Population Membrane Permeable-Phenotype (%): 10%
  Population Mitochondria Different-Phenotype (%): 16%
  Population Mitotic Cells (%): 18%
  Population Normal (%): 96%
  Population Pyknosed Nuclei (%): 11%
  Population Tubulin-Different-Phenotype (%): 9%
  Total Cell Count: 202
